Measurements from ChEMBL document CHEMBL4689842, “EUbOPEN Chemogenomics Library wave 1” (2021).

Test system: HEK-293T
Assay: Multiplex assay against HEK293T;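 as to Population Tubulin-Different-Phenotype (%): share of the cells with healthy nuclei that show this phenotype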
Type: toxicity, cell-based
Conditions: human
Summary of the method: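 On a CQ1 microscope at 37°C and 5% CO2, live cells were imaged after compound addition. They had been stained at seeding with Hoechst33342, BioTracker Green Microtubule Cytoskeleton Dye, MitoTracker Red and Annexin V Alexa Fluor 680. CellPathfinder machine-learning gating assigned cells to Hoechst high-intensity objects or normal cells, normal cells to healthy, pyknosed or fragmented nuclei, and pyknosed cells to mitotic or apoptotic. Tubulin, mitochondrial-mass and membrane-permeability phenotypes are per cents of healthy-nucleus cells.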

[1] = 12 h, 1 µM, compound concentration 1 uM, replicate 1
[2] = 12 h, 1 µM, compound concentration 1 uM, replicate 2
[3] = 12 h, 10 µM, compound concentration 10 uM, replicate 1
[4] = 12 h, 10 µM, compound concentration 10 uM, replicate 2
[5] = 24 h, 1 µM, compound concentration 1 uM, replicate 1
[6] = 24 h, 1 µM, compound concentration 1 uM, replicate 2
[7] = 24 h, 10 µM, compound concentration 10 uM, replicate 1
[8] = 24 h, 10 µM, compound concentration 10 uM, replicate 2
[9] = 48 h, 1 µM, compound concentration 1 uM, replicate 1
[10] = 48 h, 1 µM, compound concentration 1 uM, replicate 2
[11] = 48 h, 10 µM, compound concentration 10 uM, replicate 1
[12] = 48 h, 10 µM, compound concentration 10 uM, replicate 2

CCOC(=O)c1c(C)[nH]c2ccc3c(c12)CN1CCc2cc(OC)ccc2C1O3 (centres undefined)
Population Apoptotic (%) [1]: 61%
Population Fragmented Nuclei (%) [1]: 14%
Population Healthy Nuclei (%) [1]: 30%
Population Hoechst High Intensity Objects (%) [1]: 14%
Population Membrane Permeable-Phenotype (%) [1]: 1%
Population Mitochondria Different-Phenotype (%) [1]: 100%
Population Mitotic Cells (%) [1]: 38%
Population Normal (%) [1]: 85%
Population Pyknosed Nuclei (%) [1]: 54%
Total Cell Count [1]: 228
Population Apoptotic (%) [2]: 36%
Population Fragmented Nuclei (%) [2]: 4%
Population Healthy Nuclei (%) [2]: 28%
Population Hoechst High Intensity Objects (%) [2]: 5%
Population Membrane Permeable-Phenotype (%) [2]: 5%
Population Mitochondria Different-Phenotype (%) [2]: 88%
Population Mitotic Cells (%) [2]: 63%
Population Normal (%) [2]: 94%
Population Pyknosed Nuclei (%) [2]: 67%
Population Tubulin-Different-Phenotype (%) [2]: 86%
Total Cell Count [2]: 132
Population Apoptotic (%) [3]: 90%
Population Fragmented Nuclei (%) [3]: 12%
Population Hoechst High Intensity Objects (%) [3]: 20%
Population Membrane Permeable-Phenotype (%) [3]: 0%
Population Mitochondria Different-Phenotype (%) [3]: 100%
Population Mitotic Cells (%) [3]: 9%
Population Normal (%) [3]: 79%
Population Pyknosed Nuclei (%) [3]: 76%
Population Tubulin-Different-Phenotype (%) [3]: 95%
Total Cell Count [3]: 266
Population Apoptotic (%) [4]: 88%
Population Fragmented Nuclei (%) [4]: 5%
Population Healthy Nuclei (%) [4]: 10%
Population Hoechst High Intensity Objects (%) [4]: 12%
Population Membrane Permeable-Phenotype (%) [4]: 7%
Population Mitochondria Different-Phenotype (%) [4]: 92%
Population Mitotic Cells (%) [4]: 11%
Population Normal (%) [4]: 87%
Population Pyknosed Nuclei (%) [4]: 83%
Population Tubulin-Different-Phenotype (%) [4]: 92%
Total Cell Count [4]: 156
Population Apoptotic (%) [5]: 57%
Population Fragmented Nuclei (%) [5]: 17%
Population Healthy Nuclei (%) [5]: 47%
Population Hoechst High Intensity Objects (%) [5]: 7%
Population Membrane Permeable-Phenotype (%) [5]: 0%
Population Mitochondria Different-Phenotype (%) [5]: 94%
Population Mitotic Cells (%) [5]: 42%
Population Normal (%) [5]: 92%
Population Pyknosed Nuclei (%) [5]: 35%
Population Tubulin-Different-Phenotype (%) [5]: 80%
Total Cell Count [5]: 254
Population Apoptotic (%) [6]: 48%
Population Fragmented Nuclei (%) [6]: 3%
Population Healthy Nuclei (%) [6]: 45%
Population Hoechst High Intensity Objects (%) [6]: 3%
Population Membrane Permeable-Phenotype (%) [6]: 5%
Population Mitochondria Different-Phenotype (%) [6]: 91%
Population Mitotic Cells (%) [6]: 51%
Population Normal (%) [6]: 96%
Population Pyknosed Nuclei (%) [6]: 51%
Population Tubulin-Different-Phenotype (%) [6]: 86%
Total Cell Count [6]: 154
Population Apoptotic (%) [7]: 91%
Population Fragmented Nuclei (%) [7]: 15%
Population Healthy Nuclei (%) [7]: 8%
Population Hoechst High Intensity Objects (%) [7]: 22%
Population Membrane Permeable-Phenotype (%) [7]: 0%
Population Mitochondria Different-Phenotype (%) [7]: 94%
Population Mitotic Cells (%) [7]: 8%
Population Normal (%) [7]: 77%
Population Pyknosed Nuclei (%) [7]: 75%
Population Tubulin-Different-Phenotype (%) [7]: 94%
Total Cell Count [7]: 275
Population Apoptotic (%) [8]: 92%
Population Fragmented Nuclei (%) [8]: 6%
Population Healthy Nuclei (%) [8]: 9%
Population Hoechst High Intensity Objects (%) [8]: 16%
Population Mitochondria Different-Phenotype (%) [8]: 92%
Population Mitotic Cells (%) [8]: 7%
Population Normal (%) [8]: 83%
Population Pyknosed Nuclei (%) [8]: 84%
Population Tubulin-Different-Phenotype (%) [8]: 92%
Total Cell Count [8]: 158
Population Apoptotic (%) [9]: 52%
Population Fragmented Nuclei (%) [9]: 11%
Population Healthy Nuclei (%) [9]: 70%
Population Hoechst High Intensity Objects (%) [9]: 7%
Population Membrane Permeable-Phenotype (%) [9]: 1%
Population Mitochondria Different-Phenotype (%) [9]: 71%
Population Mitotic Cells (%) [9]: 47%
Population Normal (%) [9]: 92%
Population Pyknosed Nuclei (%) [9]: 17%
Population Tubulin-Different-Phenotype (%) [9]: 50%
Total Cell Count [9]: 354
Population Apoptotic (%) [10]: 36%
Population Fragmented Nuclei (%) [10]: 6%
Population Healthy Nuclei (%) [10]: 72%
Population Hoechst High Intensity Objects (%) [10]: 4%
Population Membrane Permeable-Phenotype (%) [10]: 2%
Population Mitochondria Different-Phenotype (%) [10]: 52%
Population Mitotic Cells (%) [10]: 63%
Population Normal (%) [10]: 95%
Population Pyknosed Nuclei (%) [10]: 21%
Population Tubulin-Different-Phenotype (%) [10]: 66%
Total Cell Count [10]: 226
Population Apoptotic (%) [11]: 80%
Population Fragmented Nuclei (%) [11]: 19%
Population Healthy Nuclei (%) [11]: 22%
Population Hoechst High Intensity Objects (%) [11]: 29%
Population Membrane Permeable-Phenotype (%) [11]: 0%
Population Mitochondria Different-Phenotype (%) [11]: 100%
Population Mitotic Cells (%) [11]: 19%
Population Normal (%) [11]: 70%
Population Pyknosed Nuclei (%) [11]: 58%
Population Tubulin-Different-Phenotype (%) [11]: 93%
Total Cell Count [11]: 290
Population Apoptotic (%) [12]: 93%
Population Fragmented Nuclei (%) [12]: 3%
Population Healthy Nuclei (%) [12]: 15%
Population Hoechst High Intensity Objects (%) [12]: 14%
Population Membrane Permeable-Phenotype (%) [12]: 5%
Population Mitochondria Different-Phenotype (%) [12]: 95%
Population Mitotic Cells (%) [12]: 6%
Population Normal (%) [12]: 85%
Population Pyknosed Nuclei (%) [12]: 80%
Population Tubulin-Different-Phenotype (%) [12]: 100%
Total Cell Count [12]: 148
